Measured values reported in ChEMBL document CHEMBL1127319, “CNAD: a potent and specific inhibitor of alcohol dehydrogenase” (J Med Chem, 1994).

Substrate: NC(=O)c1ccc[n+]([C@@H]2O[C@H](COP(=O)([O-])OP(=O)(O)OC[C@H]3O[C@@H](n4cnc5c(N)ncnc54)[C@H](O)[C@@H]3O)[C@@H](O)[C@H]2O)c1
Assay: Michaelis-Menten constant against mammalian liver alcohol dehydrogenase (ADH)
Conditions: Equus caballus
How it was run: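 NAD is varied and the A340 increase from NADH formation is monitored (ε 6.22 mM-1 cm-1). Buffers differ by enzyme: ADH in 0.1 M phosphate, pH 8.0, with ethanol 1.2 mM; GDH in 0.1 M phosphate, pH 7.0, with 10 μM EDTA; LDH and MDH in 0.05 M Tris-HCl, pH 9.0. At least duplicate.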

B1: Alcohol dehydrogenase 1A (Homo sapiens), P07327 (protein)
chain: MSTAGKVIKCKAAVLWELKKPFSIEEVEVAPPKAHEVRIKMVAVGICGTDDHVVSGTMVTPLPVILGHEAAGIVESVGEGVTTVKPGDKVIPLAIPQCGKCRICKNPESNYCLKNDVSNPQGTLQDGTSRFTCRRKPIHHFLGISTFSQYTVVDENAVAKIDAASPLEKVCLIGCGFSTGYGSAVNVAKVTPGSTCAVFGLGGVGLSAIMGCKAAGAARIIAVDINKDKFAKAKELGATECINPQDYKKPIQEVLKEMTDGGVDFSFEVIGRLDTMMASLLCCHEACGTSVIVGVPPDSQNLSMNPMLLLTGRTWKGAILGGFKSKECVPKLVADFMAKKFSLDALITHVLPFEKINEGFDLLHSGKSIRTILMF
Km: 25 µM
